# The source made the active and inactive calls. No cut-off for these calls is given here.
# Key:
# Format in all cases: functional, cell-based
# BGC-823 = test: Cytotoxicity against human BGC823 cells by MTT assay
# A2780 = test: Cytotoxicity against human A2780 cells by MTT assay
# HCT-8 = test: Cytotoxicity against human HCT8 cells by MTT assay
# Bel-7402 = test: Cytotoxicity against human Bel7402 cells by MTT assay
# HepG2 = test: Hepatoprotective activity against N-acetyl-p-aminophenol-induced toxicity in human HepG2 cells at 10 uM after 48 hrs by MTT assay
# Procedure, shortened: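 HepG2 cells kept in DMEM with 10% fetal calf serum plus penicillin/streptomycin at 37 °C, 5% CO2, passaged with 0.25% trypsin/0.02% EDTA. After seeding and overnight incubation, 10 μM test sample added together with APAP (8 mM final) for 48 h. MTT (0.5 mg/mL) added for 4 h, formazan dissolved in DMSO, absorbance at 570 nm. Bicyclol 10 μM as positive control; mean ± SD, n = 3.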
# A549 = test: Cytotoxicity against human A549 cells by MTT assay
SMILES,IC50 (BGC-823) [µM],IC50 (A2780) [µM],IC50 (HCT-8) [µM],IC50 (Bel-7402) [µM],Activity (HepG2),IC50 (A549) [µM]
CC(C)[C@]1(O)C(=O)C[C@H](C)[C@@]12CC[C@](C)(O)C(=O)C2,> 10,> 10,> 10,> 10,Active,> 10
CC1=CCC23OC(C(C)(C)O)(CC12O)C(=O)C=C3C (racemic),> 10,> 10,> 10,> 10,Active,> 10
CC1=C[C@@H](O)[C@@]2(CC1=O)[C@@H](C(C)C)C(=O)C[C@@H]2C (relative stereo),> 10,> 10,> 10,> 10,–,> 10
C[C@@H]1C(=O)CC[C@@H](C)[C@]2(O)C=C(C(C)(C)O)C(=O)[C@@H]12 [CALAMUSIN A],> 10,> 10,> 10,> 10,–,> 10
C[C@@H]1CC[C@]2(O)O[C@]13C=C(C(C)(C)O)C(=O)[C@H]3[C@@H]2C [CALAMUSIN B],> 10,> 10,> 10,> 10,–,> 10
CC1=C[C@H](O)[C@]2(CC1=O)[C@H](C)CC(=O)[C@H]2C(C)C [CALAMUSIN E],> 10,> 10,> 10,> 10,–,> 10
CC(C)=C1C(=O)C[C@@H](C)[C@@]2(O)CC[C@H](C)C(=O)[C@@H]12 [CALAMUSIN G],> 10,> 10,> 10,> 10,Active,> 10
Cc1ccc(C(C)C)c2c1[C@H](O)C[C@@](C)(O)[C@H]2O [CALAMUSIN H],> 10,> 10,> 10,> 10,–,> 10
C[C@]1(O)CC[C@H](O)[C@@]2(C)CCC(=O)C=C12 [CALAMUSIN I],> 10,> 10,> 10,> 10,Active,> 10

# Source: ChEMBL document CHEMBL2062424, “Bioactive sesquiterpenoids from the rhizomes of Acorus calamus” (J Nat Prod, 2012)
